The results in this text go back to PubChem BioAssay.

The source made the active and inactive calls.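 The calls were made as follows, unless noted: active = current rise at least 3 SD above the untreated control mean in each of two repeat wells; inactive = the rest.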

Assay [1] addresses Potassium voltage-gated channel subfamily KQT member 1 (Homo sapiens) (UniProt P51787). As to the kind of experiment: KCNQ1 channel current potentiators, confirmation, orthogonal assay for KCNQ1 potentiator project, IonWorks patch clamp, KCNQ1-CHO cells (AID 493184). As to conditions: automated patch clamp current, at 10 µM. The gist of the method: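 Test system: KCNQ1-expressing CHO cells. Medium: pH 7.4 external bath. Probe or stimulus: voltage step from -90 mV holding to +40 mV, 2,000 ms. Compound: 10 µM final, single point. Detection: automated perforated-patch electrophysiology. Read-out: percent current increase versus pre-compound level. Repeats: two replicates.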

For assay [2], the target named is Potassium voltage-gated channel subfamily E member 1 (Homo sapiens) + Potassium voltage-gated channel subfamily KQT member 1 (Homo sapiens) (UniProt P15382+P51787). Put plainly: KCNQ1/KCNE1 complex potentiators, confirmation, selectivity assay for KCNQ1 potentiator project, thallium flux, CHO-K1 KCNQ1/E1 cells (AID 493186;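 active = mean duplicate activation above the buffer control mean plus 5 SD of those controls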). As to conditions: FluxOR thallium flux, at 10 µM. In short, it runs like this:
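Material: CHO-K1 cells with KCNQ1/E1 / Timing: dye 90 min, compound 20 min, room temperature / Technique: kinetic thallium-sensitive FluxOR dye fluorescence / Read-out: percent activation scaled between buffer and R-L3 ratio signals / Replicates: tested in duplicate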

Sequence of Potassium voltage-gated channel subfamily KQT member 1 (Homo sapiens) (P51787 whole entry, looked up): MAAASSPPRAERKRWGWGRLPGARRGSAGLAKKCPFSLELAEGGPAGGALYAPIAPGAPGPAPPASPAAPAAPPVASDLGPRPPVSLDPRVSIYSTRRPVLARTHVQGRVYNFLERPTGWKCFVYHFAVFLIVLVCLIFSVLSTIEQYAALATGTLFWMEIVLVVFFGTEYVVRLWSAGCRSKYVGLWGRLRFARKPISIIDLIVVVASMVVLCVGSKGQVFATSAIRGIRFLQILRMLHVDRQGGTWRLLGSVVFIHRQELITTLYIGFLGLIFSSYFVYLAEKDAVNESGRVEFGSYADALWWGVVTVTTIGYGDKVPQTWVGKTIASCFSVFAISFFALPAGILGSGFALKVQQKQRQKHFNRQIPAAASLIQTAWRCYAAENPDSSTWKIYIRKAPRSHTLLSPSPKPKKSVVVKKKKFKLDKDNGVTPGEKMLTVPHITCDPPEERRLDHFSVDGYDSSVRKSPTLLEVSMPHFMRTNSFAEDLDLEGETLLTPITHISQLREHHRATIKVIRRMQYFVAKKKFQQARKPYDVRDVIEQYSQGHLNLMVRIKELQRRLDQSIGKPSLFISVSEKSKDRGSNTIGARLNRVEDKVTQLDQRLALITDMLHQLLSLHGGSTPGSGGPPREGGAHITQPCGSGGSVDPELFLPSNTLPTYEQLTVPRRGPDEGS
Sequence of Potassium voltage-gated channel subfamily E member 1 (Homo sapiens) + Potassium voltage-gated channel subfamily KQT member 1 (Homo sapiens) (P51787 whole entry, looked up): as the sequence (P51787 whole entry, looked up) above

In the case of `S=c1[nH]nc(-c2cc3c(s2)-c2ccccc2CC3)o1`, the outcome in assay [1] was inactive.
The same measure, in the same setting: the same measure for `Cc1nc2c3cc(Cl)ccc3n(CCN3CCCCC3)c2s1`: “inactive”.
On to `Brc1ccccc1CN1CCN(Cc2c[nH]c3ccccc23)CC1`, for which the outcome in assay [1] and in assay [2] was inactive.
Take `C=CCSc1nc2c(c(=O)[nH]c(=O)n2C)n1C/C=C(/C)Cl`: the outcome in assay [1] and in assay [2] was inactive.
With `Cc1cc(C)cc(N/C(N)=N/c2nc(C)cc(C)n2)c1`, the result in assay [1] and in assay [2] was inactive.
As for `O=Cc1cc(N=Nc2ccccc2Cl)ccc1O`, the result in assay [1] was inactive.
The same measure, in the same setting: the result for `Cc1cccc(/C=N/NC(=O)c2cc(Br)ccc2O)n1` reads “inactive”.
